Experimental data as given in ChEMBL document CHEMBL1143585, “Synthesis of some cryptolepine analogues, assessment of their antimalarial and cytotoxic activities, and consideration of their antimalarial mode of action” (J Med Chem, 2005).

What was measured:
Mus musculus [1] = assay: In vivo antimalarial activity of compound against Plasmodium berghei was determined as suppression of parasitemia in mice (Mus musculus) at 25 mg/kg treated for 4 days; assay type: functional
Method in brief: (§1)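 Peters 4-day suppressive test in female BALB/c mice (18–20 g), five per group. Mice were infected iv with 1 × 10^7 P. berghei ANKA-infected erythrocytes. Drug was given ip daily for four consecutive days. Blood smears were taken on day 5, and % parasitemia suppression was calculated against untreated infected controls. Survival was recorded as days until signs of malaria illness.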

Plasmodium falciparum [2] = assay: In vitro antiplasmodial activity for Plasmodium falciparum; assay type: functional, organism-based; settings: Plasmodium falciparum
Method in brief: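 P. falciparum K1 ring-stage cultures in human A+ erythrocytes (RPMI 1640, A+ serum, glucose), at 2.5% hematocrit and 1% parasitemia. Two-fold serial dilutions in duplicate, final DMSO ≤0.5%. Incubated 48 h at 37 °C under 93% N2/3% O2/4% CO2. Growth read as parasite lactate dehydrogenase activity (APAD/NBT, 550 nm). IC50 by linear regression; at least three separate determinations.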

Mus musculus [3] = species on record: Mus musculus; assay: Mean survival time taken as number of days before illness due to Plasmodium berghei in untreated mice (Mus musculus); assay type: functional
Method in brief: (§2)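 Peters' 4-day suppressive test in female BALB/c mice (18-20 g), five per group. Each mouse got 1 × 10^7 P. berghei ANKA-infected erythrocytes iv. Drug was given ip in 0.2 mL daily for 4 consecutive days. Survival time was the number of days before signs of malaria illness, compared with untreated infected controls.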

MAC15A [4] = assay: Ratio of cytotoxic to that of antiplasmodial activity was determined; assay type: functional, Mus musculus
Mus musculus [5] = assay: Mean survival time taken as number of days before illness due to Plasmodium berghei when mice (Mus musculus) treated with 25 mg/kg dose for 4 days; assay type: functional; method in brief: as §2
MAC15A [6] = assay: Cytotoxicity against MAC15A mouse adenocarcinomas of the colon cells; assay type: functional, cell-based; settings: Mus musculus, MAC15A
Method in brief: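 MTT assay. MAC15A cells were seeded at 2 × 10^3 per well and attached overnight at 37 °C, 5% CO2. Drugs were dissolved in DMSO and diluted in medium (max 0.1% DMSO), eight wells per concentration, 96 h exposure. MTT (0.5 mg/mL) was then added for 24 h. Formazan was dissolved in DMSO and read at 550 nm. Survival is relative to vehicle control; IC50 from triplicate experiments.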

Mus musculus [7] = assay: In vivo antimalarial activity of compound against Plasmodium berghei in mice (Mus musculus) at dose of 25 mg/kg treated for 4 days; assay type: functional; method in brief: as §1
Mus musculus [8] = assay: In vivo antimalarial activity of compound against Plasmodium berghei was determined as suppression of parasitaemia in mice (Mus musculus) at 20 mg/kg treated for 4 days; c=toxic after the 2nd dose; assay type: functional, organism-based; parameters: dose 20 mg/kg
Mus musculus [9] = species on record: Mus musculus; assay: Mean survival time taken as number of days before illness due to Plasmodium berghei in […] mice (Mus musculus); c=toxic after the 2nd dose; assay type: functional, organism-based
Mus musculus [10] = assay: In vivo antimalarial activity of compound against Plasmodium berghei in mice (Mus musculus) at dose of 20 mg/kg treated for 4 days; c = toxic after 2nd dose; assay type: functional, organism-based; parameters: dose 20 mg/kg
Mus musculus [11] = assay: Mean survival time taken as number of days before illness due to Plasmodium berghei when mice (Mus musculus) treated with 20 mg/kg dose for 4 days; c=toxic after the 2nd dose; assay type: functional, organism-based; parameters: dose 20 mg/kg
[12] = biological target: T1, Histidine-rich protein PFHRP-II (Plasmodium falciparum) (UniProt P05227); assay: Antiplasmodial activity as IC50 against Beta-hematin formation; assay type: functional
T1 sequence (whole entry): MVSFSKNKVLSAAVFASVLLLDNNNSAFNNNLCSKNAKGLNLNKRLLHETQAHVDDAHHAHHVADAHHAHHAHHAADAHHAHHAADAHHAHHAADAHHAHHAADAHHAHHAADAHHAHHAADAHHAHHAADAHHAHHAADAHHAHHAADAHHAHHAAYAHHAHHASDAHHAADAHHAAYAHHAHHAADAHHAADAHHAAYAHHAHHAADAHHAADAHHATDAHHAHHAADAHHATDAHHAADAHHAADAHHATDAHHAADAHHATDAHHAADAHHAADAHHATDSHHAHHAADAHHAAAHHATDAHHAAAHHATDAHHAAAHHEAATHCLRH
Method in brief: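 β-Hematin inhibition (BHIA) assay: hemin (0.4 µmol/well) in DMSO with compound at 0.25–2 (or 4) molar equivalents to hemin, in triplicate. Final DMSO was 25%. Formation started with 8 M acetate buffer pH 5.0, then 37 °C for 18 h. The centrifuged pellet was dissolved in 0.1 M NaOH and read at 405 nm. BHIA50 is the drug equivalents relative to hemin giving 50% inhibition.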

[13] = Ionization constant for the compound; assay type: physicochemical
Plasmodium falciparum [14] = assay: […] accumulation into acidic parasitic food vacuole at pH=5.5; assay type: functional
Plasmodium falciparum [15] = assay: Normalized IC50 as product of antiplasmodial IC50 and vacuolar accumulation IC50; assay type: functional, organism-based
Mus musculus [16] = assay: Mean survival time taken as number of days before illness due to Plasmodium berghei when mice (Mus musculus) treated with 10 mg/kg dose for 4 days; g=mice (Mus musculus) survived the test; assay type: functional, organism-based; parameters: dose 10 mg/kg; method in brief: as §2
Mus musculus [17] = assay: In vivo antimalarial activity of compound against Plasmodium berghei was determined as suppression of parasitaemia in mice (Mus musculus) at 10 mg/kg treated for 4 days; assay type: functional
Mus musculus [18] = assay: In vivo antimalarial activity of compound against Plasmodium berghei in mice (Mus musculus) at dose of 10 mg/kg treated for 4 days; assay type: functional

SMILES	IC50 (Plasmodium falciparum [2])	Mean survival time (Mus musculus [3])	Ratio (MAC15A [4])	IC50 (MAC15A [6])	BHIA50 [12]	pKa [13]	Vascular accumulation ratio (Plasmodium falciparum [14])	other results
C[n+]1c2ccc(Cl)cc2cc2[nH]c3ccc(Br)cc3c21.[Cl-]	30 nM	11.8 days	57.7	1730 nM				Suppression of parasitemia (Mus musculus [1]): 91.85%; Mean survival time (Mus musculus [5]): 15.4 days; Parasitemia (Mus musculus [7]): 0.97%
C[n+]1c2ccccc2cc2[n-]c3ccccc3c21.Cl [CRYPTOLEPINE HYDROCHLORIDE]	440 nM		8.98	3950 nM				Suppression of parasitemia (Mus musculus [8]): Toxic after second dose; Mean survival time (Mus musculus [9]): Toxic after second dose; Parasitemia (Mus musculus [10]): Toxic after second dose; Mean survival time (Mus musculus [11]): Toxic after second dose
C[n+]1c2ccccc2cc2[nH]c3ccccc3c21.O=S(=O)([O-])O					1.64	11.8	79.43	
Cc1ccc2cc3[nH]c4ccccc4c3[n+](C)c2c1.[Cl-]	149 nM		23.6	3510 nM				
C[n+]1c2ccc(Br)cc2cc2[nH]c3ccccc3c21					0.63	10.2	79.3	
C[n+]1c2ccc(Br)cc2cc2[nH]c3ccc([N+](=O)[O-])cc3c21.[Cl-]	70 nM	6.4 days	14.7	1030 nM				Suppression of parasitemia (Mus musculus [1]): 90.75%; Mean survival time (Mus musculus [5]): 13 days; Parasitemia (Mus musculus [7]): 1.34%
C[n+]1c2ccccc2c(Cl)c2[nH]c3cc(Cl)ccc3c21					0.96	7.35	37.94	IC50 (Plasmodium falciparum [15]): 12900 nM
C[n+]1c2ccccc2cc2[nH]c3c([N+](=O)[O-])cccc3c21.[Cl-]					0.84	9.6	78.94	IC50 (Plasmodium falciparum [15]): 6850 nM
C[n+]1c2cc(Cl)ccc2cc2[nH]c3ccc(Br)cc3c21.[Cl-]	37 nM		30.8	1140 nM				
C[n+]1c2ccccc2cc2[nH]c3cc(Cl)ccc3c21.[I-]		9.6 days						Mean survival time (Mus musculus [5]): 14 days
C[n+]1c2cc(Cl)ccc2cc2[nH]c3ccccc3c21.[Cl-]	448 nM		3.9	1750 nM				
CCN(CC)CCCC(C)Nc1ccnc2cc(Cl)ccc12.O=P(O)(O)O.O=P(O)(O)O (stereo unspecified) [CHLOROQUINE PHOSPHATE]		8.56 days			1.44			Mean survival time (Mus musculus [16]): Mice survived; Suppression of parasitemia (Mus musculus [17]): 100%; Parasitemia (Mus musculus [18]): 0%
